Data reported in ChEMBL document CHEMBL4680371, “Design and Structure-Activity Relationship of a Potent Furin Inhibitor Derived from Influenza Hemagglutinin” (ACS Med Chem Lett, 2021).
Where a SMILES comes first, the peptide text is derived from it. [ ]: non-standard residue; d: D form. Abu = CC[C@H](N)C(=O)O; Aib = CC(C)(N)C(=O)O

Molecular target: Furin (Homo sapiens, UniProt P09958)
Test: Inhibition of recombinant soluble human furin using pyroGlu-Arg-Thr-Lys-Arg-methyl-coumaryl-7-amide as substrate measured after 1 hr
Method in brief: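 Soluble human recombinant furin was tested in a competitive kinetic assay. Ki is reported as the mean ± SD of at least two independent experiments.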

Sequence of Furin (P09958 whole entry): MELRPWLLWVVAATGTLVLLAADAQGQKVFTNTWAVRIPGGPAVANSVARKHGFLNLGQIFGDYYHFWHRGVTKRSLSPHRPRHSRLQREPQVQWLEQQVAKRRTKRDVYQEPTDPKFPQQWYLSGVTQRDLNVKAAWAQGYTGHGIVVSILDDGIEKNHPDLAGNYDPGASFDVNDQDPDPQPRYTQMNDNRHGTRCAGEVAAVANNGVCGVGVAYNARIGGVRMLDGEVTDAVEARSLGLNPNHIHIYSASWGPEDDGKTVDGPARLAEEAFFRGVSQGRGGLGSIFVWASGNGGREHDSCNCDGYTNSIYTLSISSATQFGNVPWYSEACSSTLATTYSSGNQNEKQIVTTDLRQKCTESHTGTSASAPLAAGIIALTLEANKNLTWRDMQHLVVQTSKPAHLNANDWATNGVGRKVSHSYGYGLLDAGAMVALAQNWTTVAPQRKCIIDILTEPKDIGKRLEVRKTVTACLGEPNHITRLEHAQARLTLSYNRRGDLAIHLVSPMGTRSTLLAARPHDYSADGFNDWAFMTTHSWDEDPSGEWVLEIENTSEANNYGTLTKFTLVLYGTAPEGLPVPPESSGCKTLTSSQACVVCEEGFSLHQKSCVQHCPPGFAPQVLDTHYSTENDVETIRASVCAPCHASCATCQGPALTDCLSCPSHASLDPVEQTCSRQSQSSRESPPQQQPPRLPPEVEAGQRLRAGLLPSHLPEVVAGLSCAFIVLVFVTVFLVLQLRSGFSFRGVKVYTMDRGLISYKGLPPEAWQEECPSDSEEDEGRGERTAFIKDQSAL

CC(=O)N[C@@H](CCCNC(=N)N)C(=O)N[C@@H](Cc1c[nH]cn1)C(=O)N[C@@H](CCCNC(=N)N)C(=O)N[C@@H](CCCNC(=N)N)C(=O)N[C@@H](CCCNC(=N)N)C(=O)N[C@@H](CCCCN)C(=O)N[C@@H](CCCCN)C(=O)N[C@@H](CCCNC(=N)N)C(=O)N[C@H](C(N)=O)[C@@H](C)O
Ki: 21 nM

CC(=O)N[C@@H](CCCCN)C(=O)N[C@@H](C)C(=O)N[C@@H](CCCNC(=N)N)C(=O)N[C@@H](CCCNC(=N)N)C(=O)N[C@@H](CCCNC(=N)N)C(=O)N[C@@H](CCCCN)C(=O)N[C@@H](CCCCN)C(=O)N[C@@H](CCCNC(=N)N)C(=O)N[C@H](C(N)=O)[C@@H](C)O
Ki: 13 nM

CC[C@H](NC(C)=O)C(=O)N[C@@H](C)C(=O)N[C@@H](CCCNC(=N)N)C(=O)N[C@H](C(=O)N[C@@H](CCCNC(=N)N)C(=O)N[C@@H](CCCCN)C(=O)N[C@@H](CCCCN)C(=O)N[C@@H](CCCNC(=N)N)C(=O)N[C@H](C(N)=O)[C@@H](C)O)[C@@H](C)CC (Ac-[Abu]ARIRKKRT-NH2)
Ki: 6 nM

CC(=O)N[C@@H](Cc1ccc(O)cc1)C(=O)N[C@@H](C)C(=O)N[C@@H](CCCNC(=N)N)C(=O)N[C@@H](CCCNC(=N)N)C(=O)N[C@@H](CCCNC(=N)N)C(=O)N[C@@H](CCCCN)C(=O)N[C@@H](CCCCN)C(=O)N[C@@H](CCCNC(=N)N)C(=O)N[C@H](C(N)=O)[C@@H](C)O
Ki: 18 nM

CC(=O)N[C@@H](CCCNC(=N)N)C(=O)N[C@@H](CCC(N)=O)C(=O)N[C@@H](CCCNC(=N)N)C(=O)N[C@@H](CCCNC(=N)N)C(=O)N[C@@H](CCCNC(=N)N)C(=O)N[C@@H](CCCCN)C(=O)N[C@@H](CCCCN)C(=O)N[C@@H](CCCNC(=N)N)C(=O)N[C@H](C(N)=O)[C@@H](C)O
Ki: 19 nM

CC(=O)N[C@@H](CCCNC(=N)N)C(=O)N[C@@H](C)C(=O)N[C@@H](Cc1ccc(O)cc1)C(=O)N[C@@H](CCCNC(=N)N)C(=O)N[C@@H](CCCNC(=N)N)C(=O)N[C@@H](CCCCN)C(=O)N[C@@H](CCCCN)C(=O)N[C@@H](CCCNC(=N)N)C(=O)N[C@H](C(N)=O)[C@@H](C)O
Ki: 48 nM

CC(=O)N[C@H](C(=O)N[C@@H](C)C(=O)N[C@@H](CCCNC(=N)N)C(=O)N[C@@H](CCCNC(=N)N)C(=O)N[C@@H](CCCNC(=N)N)C(=O)N[C@@H](CCCCN)C(=O)N[C@@H](CCCCN)C(=O)N[C@@H](CCCNC(=N)N)C(=O)N[C@H](C(N)=O)[C@@H](C)O)[C@@H](C)O
Ki: 10 nM

CC(=O)N[C@@H](CC(N)=O)C(=O)N[C@@H](C)C(=O)N[C@@H](CCCNC(=N)N)C(=O)N[C@@H](CCCNC(=N)N)C(=O)N[C@@H](CCCNC(=N)N)C(=O)N[C@@H](CCCCN)C(=O)N[C@@H](CCCCN)C(=O)N[C@@H](CCCNC(=N)N)C(=O)N[C@H](C(N)=O)[C@@H](C)O
Ki: 12 nM

CC(=O)N[C@@H](CCCNC(=N)N)C(=O)N[C@@H](CCCCN)C(=O)N[C@@H](CCCNC(=N)N)C(=O)N[C@@H](CCCNC(=N)N)C(=O)N[C@@H](CCCNC(=N)N)C(=O)N[C@@H](CCCCN)C(=O)N[C@@H](CCCCN)C(=O)N[C@@H](CCCNC(=N)N)C(=O)N[C@H](C(N)=O)[C@@H](C)O
Ki: 16 nM

CC(=O)N[C@@H](C)C(=O)N[C@@H](Cc1c[nH]c2ccccc12)C(=O)N[C@@H](CCCNC(=N)N)C(=O)N[C@@H](CCCNC(=N)N)C(=O)N[C@@H](CCCNC(=N)N)C(=O)N[C@@H](CCCCN)C(=O)N[C@@H](CCCCN)C(=O)N[C@@H](CCCNC(=N)N)C(=O)N[C@H](C(N)=O)[C@@H](C)O (Ac-AWRRRKKRT-NH2)
Ki: 30 nM

CC(=O)N[C@@H](CCCNC(=N)N)C(=O)N[C@@H](C)C(=O)N[C@@H](Cc1c[nH]cn1)C(=O)N[C@@H](CCCNC(=N)N)C(=O)N[C@@H](CCCNC(=N)N)C(=O)N[C@@H](CCCCN)C(=O)N[C@@H](CCCCN)C(=O)N[C@@H](CCCNC(=N)N)C(=O)N[C@H](C(N)=O)[C@@H](C)O
Ki: 25 nM

CC(=O)N[C@@H](CCCNC(=N)N)C(=O)N[C@@H](C)C(=O)N[C@@H](CCCNC(=N)N)C(=O)N[C@@H](Cc1ccc(O)cc1)C(=O)N[C@@H](CCCNC(=N)N)C(=O)N[C@@H](CCCCN)C(=O)N[C@@H](CCCCN)C(=O)N[C@@H](CCCNC(=N)N)C(=O)N[C@H](C(N)=O)[C@@H](C)O
Ki: 35 nM

CC(=O)N[C@@H](CC(C)C)C(=O)N[C@@H](C)C(=O)N[C@@H](CCCNC(=N)N)C(=O)N[C@@H](CCCNC(=N)N)C(=O)N[C@@H](CCCNC(=N)N)C(=O)N[C@@H](CCCCN)C(=O)N[C@@H](CCCCN)C(=O)N[C@@H](CCCNC(=N)N)C(=O)N[C@H](C(N)=O)[C@@H](C)O
Ki: 12 nM

CC(=O)N[C@@H](CCCNC(=N)N)C(=O)N[C@@H](CCCNC(=N)N)C(=O)N[C@@H](CCCNC(=N)N)C(=O)N[C@@H](CCCNC(=N)N)C(=O)N[C@@H](CCCNC(=N)N)C(=O)N[C@@H](CCCCN)C(=O)N[C@@H](CCCCN)C(=O)N[C@@H](CCCNC(=N)N)C(=O)N[C@H](C(N)=O)[C@@H](C)O
Ki: 23 nM

CC(=O)N[C@@H](CCCNC(=N)N)C(=O)N[C@@H](C)C(=O)N[C@@H](CCCNC(=N)N)C(=O)N[C@H](C(=O)N[C@@H](CCCNC(=N)N)C(=O)N[C@@H](CCCCN)C(=O)N[C@@H](CCCCN)C(=O)N[C@@H](CCCNC(=N)N)C(=O)N[C@H](C(N)=O)[C@@H](C)O)C(C)(C)C
Ki: 16 nM

CC(=O)N[C@@H](CCCNC(=N)N)C(=O)N[C@@H](C)C(=O)N[C@@H](CCCNC(=N)N)C(=O)N[C@@H](CO)C(=O)N[C@@H](CCCNC(=N)N)C(=O)N[C@@H](CCCCN)C(=O)N[C@@H](CCCCN)C(=O)N[C@@H](CCCNC(=N)N)C(=O)N[C@H](C(N)=O)[C@@H](C)O
Ki: 9 nM

CSCC[C@H](NC(C)=O)C(=O)N[C@@H](C)C(=O)N[C@@H](CCCNC(=N)N)C(=O)N[C@@H](CCCNC(=N)N)C(=O)N[C@@H](CCCNC(=N)N)C(=O)N[C@@H](CCCCN)C(=O)N[C@@H](CCCCN)C(=O)N[C@@H](CCCNC(=N)N)C(=O)N[C@H](C(N)=O)[C@@H](C)O
Ki: 12 nM

CC(=O)N[C@@H](CCCNC(=N)N)C(=O)N[C@@H](C)C(=O)N[C@@H](CCCNC(=N)N)C(=O)N[C@@H](C)C(=O)N[C@@H](CCCNC(=N)N)C(=O)N[C@@H](CCCCN)C(=O)N[C@@H](CCCCN)C(=O)N[C@@H](CCCNC(=N)N)C(=O)N[C@H](C(N)=O)[C@@H](C)O
Ki: 11 nM

CC[C@H](C)[C@H](NC(=O)[C@H](CCCNC(=N)N)NC(=O)[C@H](C)NC(=O)[C@@H](NC(C)=O)C(C)C)C(=O)N[C@@H](CCCNC(=N)N)C(=O)N[C@@H](CCCCN)C(=O)N[C@@H](CCCCN)C(=O)N[C@@H](CCCNC(=N)N)C(=O)N[C@H](C(N)=O)[C@@H](C)O (Ac-VARIRKKRT-NH2)
Ki: 10 nM

CC[C@H](C)[C@H](NC(=O)[C@H](CCCNC(=N)N)NC(=O)[C@H](C)NC(=O)[C@H](CO)NC(C)=O)C(=O)N[C@@H](CCCNC(=N)N)C(=O)N[C@@H](CCCCN)C(=O)N[C@@H](CCCCN)C(=O)N[C@@H](CCCNC(=N)N)C(=O)N[C@H](C(N)=O)[C@@H](C)O (Ac-SARIRKKRT-NH2)
Ki: 8 nM

CC[C@H](C)[C@H](NC(=O)[C@H](CCCNC(=N)N)NC(=O)[C@H](C)NC(=O)C(C)(C)NC(C)=O)C(=O)N[C@@H](CCCNC(=N)N)C(=O)N[C@@H](CCCCN)C(=O)N[C@@H](CCCCN)C(=O)N[C@@H](CCCNC(=N)N)C(=O)N[C@H](C(N)=O)[C@@H](C)O (Ac-[Aib]ARIRKKRT-NH2)
Ki: 13 nM

CC(=O)N[C@@H](CC(=O)O)C(=O)N[C@@H](C)C(=O)N[C@@H](CCCNC(=N)N)C(=O)N[C@@H](CCCNC(=N)N)C(=O)N[C@@H](CCCNC(=N)N)C(=O)N[C@@H](CCCCN)C(=O)N[C@@H](CCCCN)C(=O)N[C@@H](CCCNC(=N)N)C(=O)N[C@H](C(N)=O)[C@@H](C)O
Ki: 20 nM

CC(=O)N[C@@H](CCCNC(=N)N)C(=O)N[C@@H](C)C(=O)N[C@@H](Cc1c[nH]c2ccccc12)C(=O)N[C@@H](CCCNC(=N)N)C(=O)N[C@@H](CCCNC(=N)N)C(=O)N[C@@H](CCCCN)C(=O)N[C@@H](CCCCN)C(=O)N[C@@H](CCCNC(=N)N)C(=O)N[C@H](C(N)=O)[C@@H](C)O
Ki: 97 nM

CC(=O)N[C@@H](CCCNC(=N)N)C(=O)N[C@@H](C)C(=O)N[C@@H](CCCNC(=N)N)C(=O)N1CCC[C@H]1C(=O)N[C@@H](CCCNC(=N)N)C(=O)N[C@@H](CCCCN)C(=O)N[C@@H](CCCCN)C(=O)N[C@@H](CCCNC(=N)N)C(=O)N[C@H](C(N)=O)[C@@H](C)O
Ki: 8 nM

CC(=O)N[C@@H](CCCNC(=N)N)C(=O)N[C@@H](Cc1c[nH]c2ccccc12)C(=O)N[C@@H](CCCNC(=N)N)C(=O)N[C@@H](CCCNC(=N)N)C(=O)N[C@@H](CCCNC(=N)N)C(=O)N[C@@H](CCCCN)C(=O)N[C@@H](CCCCN)C(=O)N[C@@H](CCCNC(=N)N)C(=O)N[C@H](C(N)=O)[C@@H](C)O
Ki: 29 nM

CC(=O)N[C@@H](CCCNC(=N)N)C(=O)N1CCC[C@H]1C(=O)N[C@@H](CCCNC(=N)N)C(=O)N[C@@H](CCCNC(=N)N)C(=O)N[C@@H](CCCNC(=N)N)C(=O)N[C@@H](CCCCN)C(=O)N[C@@H](CCCCN)C(=O)N[C@@H](CCCNC(=N)N)C(=O)N[C@H](C(N)=O)[C@@H](C)O
Ki: 17 nM

CC(=O)N[C@@H](CCCNC(=N)N)C(=O)N[C@@H](C)C(=O)N[C@@H](CO)C(=O)N[C@@H](CCCNC(=N)N)C(=O)N[C@@H](CCCNC(=N)N)C(=O)N[C@@H](CCCCN)C(=O)N[C@@H](CCCCN)C(=O)N[C@@H](CCCNC(=N)N)C(=O)N[C@H](C(N)=O)[C@@H](C)O
Ki: 29 nM

CC(=O)N[C@@H](CCCNC(=N)N)C(=O)N[C@@H](C)C(=O)N[C@@H](CCCNC(=N)N)C(=O)N[C@@H](Cc1c[nH]c2ccccc12)C(=O)N[C@@H](CCCNC(=N)N)C(=O)N[C@@H](CCCCN)C(=O)N[C@@H](CCCCN)C(=O)N[C@@H](CCCNC(=N)N)C(=O)N[C@H](C(N)=O)[C@@H](C)O
Ki: 47 nM

CC(=O)N[C@@H](CCCNC(=N)N)C(=O)N[C@@H](C)C(=O)N[C@@H](CCCNC(=N)N)C(=O)NC1(C(=O)N[C@@H](CCCNC(=N)N)C(=O)N[C@@H](CCCCN)C(=O)N[C@@H](CCCCN)C(=O)N[C@@H](CCCNC(=N)N)C(=O)N[C@H](C(N)=O)[C@@H](C)O)CCCC1
Ki: 50 nM

CC(=O)N[C@@H](CCCNC(=N)N)C(=O)N[C@@H](C)C(=O)N[C@@H](CCC(=O)O)C(=O)N[C@@H](CCCNC(=N)N)C(=O)N[C@@H](CCCNC(=N)N)C(=O)N[C@@H](CCCCN)C(=O)N[C@@H](CCCCN)C(=O)N[C@@H](CCCNC(=N)N)C(=O)N[C@H](C(N)=O)[C@@H](C)O
Ki: 140 nM
